Source: ChEMBL document CHEMBL1137779, “Discovery of 2-[5-(4-chloro-phenyl)-1-(2,4-dichloro-phenyl)-4-ethyl-1H-pyrazol-3-yl]-1,5,5-trimethyl-1,5-dihydro-imidazol-4-thione (BPR-890) via an active metabolite. A novel, potent and selective cannabinoid-1 receptor inverse agonist with high antiobesity efficacy in DIO mice” (J Med Chem, 2009)
Activity calls are given as the source filed them. The calls are words filed in the database; no cut-off is given here.

Legend:
[1] = molecular target: Cannabinoid receptor 2 (Homo sapiens, UniProt P34972); assay: Displacement of [3H]CP-55940 from human recombinant CB2R expressed in HEK293 cells; assay type: cell-based
[2] = organism: Homo sapiens; assay: Selectivity ratio of IC50 for human recombinant CB2R to IC50 for human recombinant CB1R
Method in brief: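 hCB1- or hCB2-transfected HEK 293 stable clones; purified membranes (0.2-8 μg) incubated with 0.75 nM [3H]CP-55,940 plus test compound in 50 mM Tris-HCl, 5 mM MgCl2, 1 mM EDTA, 0.3% BSA, pH 7.4, 1.5 h at 30 °C. Nonspecific binding with 1 μM CP-55,940. Filtration, bound radioactivity counted; IC50 by nonlinear regression. Mean ± SD of at least three independent experiments.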

[3] = molecular target: T1, Cannabinoid receptor 1 (Homo sapiens, UniProt P21554); assay: biochemical; assay type: cell-based, HEK293
[4] = molecular target: T1, Cannabinoid receptor 1; assay type: cell-based, HEK293
[5] = system: Brain; assay: Drug level in brain of diet-induced obesity C57BL/6 mouse model at 10 mg/kg, po; assay type: ADME, organism-based; design: dose 10 mg/kg, route oral; details: in vivo
[6] = system: Mus musculus; assay: Induction of weight loss in diet induced obesity C57BL/6 mouse model at 10 mg/kg, po qd relative to control; assay type: functional
Method in brief: (§1)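 DIO mice, weight-matched into groups (n = 8/group), given vehicle (10% DMSO/10% Tween 80/80% H2O) or compound by oral gavage once daily for 29 days. Food intake and body weight recorded daily. Read-out is cumulative percentage body-weight change versus vehicle, reported as mean ± standard error.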

[7] = system: Brain; assay: Drug level in brain of diet-induced obesity C57BL/6 mouse model at 1 mg/kg, po; assay type: ADME, organism-based; design: dose 1 mg/kg, route oral; details: in vivo
[8] = system: Mus musculus; assay: Induction of weight loss in diet induced obesity C57BL/6 mouse model at 1 mg/kg, po after 29 days relative to control; assay type: functional; method in brief: as §1
[9] = system: Rattus norvegicus; assay: Suppression of food intake in Wistar rat spontaneously feeding model at 3 mg/kg, po after 6 hrs
[10] = system: Mus musculus; assay: Induction of weight loss in po dosed diet induced obesity C57BL/6 mouse model assessed as minimum effective dose after 29 days; assay type: functional; method in brief: as §1
[11] = system: Mus musculus; assay: Reduction of food intake in diet induced obesity C57BL/6 mouse model at 0.3 mg/kg, po after 29 days; assay type: functional, organism-based; design: dose 0.3 mg/kg
Method in brief: (§2)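 Weight-matched DIO mice (n = 8/group) gavaged once daily with compound or vehicle (10% DMSO/10% Tween 80/80% H2O) for 29 days. Food consumed and body weight measured daily. Mean ± standard error.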

[12] = system: Mus musculus; assay: Induction of weight loss in diet induced obesity C57BL/6 mouse model at 0.3 mg/kg, po after 29 days relative to control; assay type: functional; method in brief: as §1
[13] = system: Mus musculus; assay: Reduction of food intake in diet induced obesity C57BL/6 mouse model at 0.03 mg/kg, po after 29 days; assay type: functional, organism-based; design: dose 0.03 mg/kg; method in brief: as §2
[14] = system: Mus musculus; assay: Reduction of food intake in diet induced obesity C57BL/6 mouse model at 0.1 mg/kg, po after 29 days; assay type: functional, organism-based; design: dose 0.1 mg/kg; method in brief: as §2
[15] = system: Brain; assay: Drug level in brain of diet-induced obesity C57BL/6 mouse model at 0.3 mg/kg, po; assay type: ADME, organism-based; design: dose 0.3 mg/kg, route oral; details: in vivo
[16] = system: Rattus norvegicus; assay: Induction of weight loss in diet induced obesity Wistar rat model at 0.1 mg/kg, po qd after 29 days relative to control; assay type: functional
[17] = system: Mus musculus; assay: Induction of weight loss in diet induced obesity C57BL/6 mouse model at 0.03 mg/kg, po after 29 days relative to control; assay type: functional; method in brief: as §1
[18] = system: Mus musculus; assay: Induction of weight loss in diet induced obesity C57BL/6 mouse model at 0.1 mg/kg, po after 29 days relative to control; assay type: functional; method in brief: as §1
[19] = system: Rattus norvegicus; assay: Induction of weight loss in diet induced obesity Wistar rat model at 0.3 mg/kg, po qd after 29 days relative to control; assay type: functional
[20] = system: Rattus norvegicus; assay: Suppression of food intake in Wistar rat spontaneously feeding model at 0.3 mg/kg, po after 6 hrs

Sequence of Cannabinoid receptor 2 (P34972 whole entry): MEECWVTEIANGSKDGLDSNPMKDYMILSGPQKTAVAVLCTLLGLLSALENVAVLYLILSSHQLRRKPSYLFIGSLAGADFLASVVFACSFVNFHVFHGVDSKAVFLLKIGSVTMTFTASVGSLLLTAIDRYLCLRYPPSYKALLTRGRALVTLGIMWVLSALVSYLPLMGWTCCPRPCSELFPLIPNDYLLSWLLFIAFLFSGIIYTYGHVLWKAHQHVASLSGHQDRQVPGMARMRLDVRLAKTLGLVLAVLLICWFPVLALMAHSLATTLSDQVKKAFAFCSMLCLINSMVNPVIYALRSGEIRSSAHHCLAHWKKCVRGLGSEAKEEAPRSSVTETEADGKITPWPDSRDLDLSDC
T1 sequence (P21554 whole entry): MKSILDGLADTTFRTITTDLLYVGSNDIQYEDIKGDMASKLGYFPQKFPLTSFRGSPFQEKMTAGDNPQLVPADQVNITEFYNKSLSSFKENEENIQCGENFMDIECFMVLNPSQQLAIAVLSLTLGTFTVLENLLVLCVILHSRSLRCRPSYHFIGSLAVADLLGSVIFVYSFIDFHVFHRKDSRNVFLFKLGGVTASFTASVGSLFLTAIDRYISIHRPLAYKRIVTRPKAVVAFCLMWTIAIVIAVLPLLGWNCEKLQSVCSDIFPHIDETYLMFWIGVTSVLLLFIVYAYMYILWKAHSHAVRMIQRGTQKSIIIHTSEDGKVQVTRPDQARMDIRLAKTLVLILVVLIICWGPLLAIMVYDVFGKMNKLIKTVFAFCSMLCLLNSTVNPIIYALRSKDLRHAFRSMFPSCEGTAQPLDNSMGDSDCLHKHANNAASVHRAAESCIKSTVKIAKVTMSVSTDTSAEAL

| IC50 [1] | Ratio IC50 [2] | IC50 [3] | Compound | further results |
| --- | --- | --- | --- | --- |
| 1.37 µM | 94 | 0.0146 µM | CCc1c(C2=NC3(CCCC3)C(=O)N2)nn(-c2ccc(Cl)cc2Cl)c1-c1ccc(Cl)cc1 | – |
| 3.25 µM | 97 | 0.0336 µM | Cc1c(C2=NC(C)(C)C(=O)N2C)nn(-c2ccc(Cl)cc2Cl)c1-c1ccc(Cl)cc1 | – |
| 3.97 µM | 250 | 0.0159 µM | Cc1c(C2=NC(=O)C(C)(C)N2C)nn(-c2ccc(Cl)cc2Cl)c1-c1ccc(C(F)(F)F)cc1 | EC50 [4]: 0.081 µM |
| 1.57 µM | 37 | 0.0425 µM | CN1C(c2nn(-c3ccc(Cl)cc3Cl)c(-c3ccc(Cl)cc3)c2Br)=NC(=O)C1(C)C | – |
| 1.1 µM | 23 | 0.0474 µM | Cc1c(C2=NC(=O)C(C)(C)N2C)nn(-c2ccc(Cl)cc2Cl)c1-c1ccc(Br)cc1 | – |
| 2.74 µM | 213 | 0.0129 µM | CCc1c(C2=NC(=O)C(C)(C)N2C)nn(-c2ccc(Cl)cc2Cl)c1-c1ccc(Cl)cc1 | EC50 [4]: 0.0098 µM |
| 3.5 µM | 66 | 0.0534 µM | Cc1c(C2=NC(C)(C)C(=O)N2)nn(-c2ccc(Cl)cc2Cl)c1-c1ccc(Cl)cc1 | – |
| 0.497 µM | 40 | 0.0123 µM | CCc1c(C2=NC3(CCCCC3)C(=O)N2)nn(-c2ccc(Cl)cc2Cl)c1-c1ccc(Cl)cc1 | – |
| 5.13 µM | 26 | 0.197 µM | Cc1c(C2=NC(=O)C(C)(C)N2Cc2ccccc2)nn(-c2ccc(Cl)cc2Cl)c1-c1ccc(Cl)cc1 | – |
| 3.18 µM | 139 | 0.0228 µM | CCc1c(C2=NC3(CCC3)C(=O)N2)nn(-c2ccc(Cl)cc2Cl)c1-c1ccc(Cl)cc1 | EC50 [4]: 0.0123 µM |
| 2.88 µM | 12 | 0.249 µM | C=CCN1C(c2nn(-c3ccc(Cl)cc3Cl)c(-c3ccc(Cl)cc3)c2C)=NC(=O)C1(C)C | – |

Continued, molecule first:

| Compound | IC50 [1] | Ratio IC50 [2] | IC50 [3] | further results |
| --- | --- | --- | --- | --- |
| Cc1c(C2=NC(=O)C(C)(C)N2C)nn(-c2ccc(Cl)cc2Cl)c1-c1ccc(Cl)cc1 | 0.487 µM | 9 | 0.0547 µM | – |
| CCCCN1C(c2nn(-c3ccc(Cl)cc3Cl)c(-c3ccc(Cl)cc3)c2C)=NC(=O)C1(C)C | 4.76 µM | 4 | 1.11 µM | – |
| CN1C(c2nn(-c3ccc(Cl)cc3Cl)c(-c3ccc(Cl)cc3)c2C2CC2)=NC(=O)C1(C)C | 0.822 µM | 19 | 0.0439 µM | – |
| Cc1c(C2=NC(=S)C(C)(C)N2C)nn(-c2ccc(Cl)cc2Cl)c1-c1ccc(Cl)cc1 | 0.901 µM | 143 | 0.0063 µM | EC50 [4]: 0.0085 µM |
| CCCN1C(c2nn(-c3ccc(Cl)cc3Cl)c(-c3ccc(Cl)cc3)c2C)=NC(=O)C1(C)C | 5.51 µM | 7 | 0.854 µM | – |
| Cc1c(C2=NC(=O)C(C)(C)N2C2CC2)nn(-c2ccc(Cl)cc2Cl)c1-c1ccc(Cl)cc1 | 1.95 µM | 21 | 0.0952 µM | – |
| Cc1c(C(=O)NN2CCCCC2)nn(-c2ccc(Cl)cc2Cl)c1-c1ccc(Cl)cc1 [RIMONABANT] | – | – | – | Drug uptake [5]: 113 ng/g; Activity [6]: 23.8% |
| CCc1c(C2=NC(C)(C)C(=O)N2)nn(-c2ccc(Cl)cc2Cl)c1-c1ccc(Cl)cc1 | 10.3 µM | 314 | 0.0326 µM | Drug uptake [7]: 1118 ng/g; EC50 [4]: 0.0202 µM; Activity [8]: 27.4%; Activity [9]: Active; MED [10]: 0.1 mg/kg |
| CN1C(c2cc(-c3ccc(Cl)cc3)n(-c3ccc(Cl)cc3Cl)n2)=NC(=O)C1(C)C | 7.95 µM | 24 | 0.325 µM | – |
| Cc1c(C(=O)NC(=O)C(C)(C)N(C)C)nn(-c2ccc(Cl)cc2Cl)c1-c1ccc(Cl)cc1 | – | 35 | 0.0829 µM | – |
| CCN1C(c2nn(-c3ccc(Cl)cc3Cl)c(-c3ccc(Cl)cc3)c2C)=NC(=O)C1(C)C | 1.17 µM | 11 | 0.107 µM | – |
| COc1ccc(-c2c(C)c(C3=NC(=O)C(C)(C)N3C)nn2-c2ccc(Cl)cc2Cl)cc1 | 1.06 µM | 5 | 0.212 µM | – |
| CCc1c(C2=NC(=O)C(C)(C)N2C)nn(-c2ccc(Cl)cc2Cl)c1-c1ccc(Br)cc1 | 0.768 µM | 47 | 0.0163 µM | – |
| CCc1c(C2=NC(C)(C)C(=O)N2C)nn(-c2ccc(Cl)cc2Cl)c1-c1ccc(Cl)cc1 | 4.33 µM | 128 | 0.0338 µM | EC50 [4]: 0.0655 µM |
| CCc1c(C2=NC(=S)C(C)(C)N2C)nn(-c2ccc(Cl)cc2Cl)c1-c1ccc(Cl)cc1 | 4.75 µM | 396 | 0.012 µM | Activity [11]: Active; Activity [12]: 25.4%; Activity [13]: Active; Activity [14]: Active; Drug uptake [15]: 243 ng/g; Activity [16]: 5.1%; Activity [17]: 14.7%; Activity [18]: 19.4%; Activity [19]: 9.5%; EC50 [4]: 0.0051 µM; MED [10]: 0.03 mg/kg; Activity [20]: Active |
